Experimental data taken from ChEMBL document CHEMBL4513216, “Probing the Open Global Health Chemical Diversity Library for Multistage-Active Starting Points for Next-Generation Antimalarials” (ACS Infect Dis, 2020).

Assay: Toxicity liver stage against HepG2, at 10uM
Format: cell-based
Set-up: test concentration 10 uM, cell line HepG2-A16-CD81EGFP
Details: human, HepG2-A16-CD81EGFP cells; read-out: INHIBITION
How it was run: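 Uninfected HepG2-A16-CD81EGFP cells, 3 × 10^3 per well, 1536-well, plated on prespotted compound at 10 μM final, parasite-free screening media added to match infected plates; puromycin 10 μM positive, DMSO 0.5% negative; run in parallel with 48 h PbLuc assay at 37 °C, 5% CO2; viability by CellTiter-Glo luminescence, normalized to controls.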

COCCN(Cc1ccccc1)Cc1nc(-c2ccsc2)no1
cytotoxicity at 10 µM: 5.6%

c1ccc2oc(N3CCCC3Cn3cncn3)nc2c1 (configuration not stated)
cytotoxicity at 10 µM: -14.4%

CC(C)Cc1nnc(NCc2ccsc2)o1
cytotoxicity at 10 µM: -0.699%

COc1ccc(CN(C)CC2CCCN2c2cccnn2)cc1F (configuration not stated)
cytotoxicity at 10 µM: 4.48%

N#CCCN(Cc1cccnc1)C(=O)c1ccn(-c2ccccc2)n1
cytotoxicity at 10 µM: 13.9%

CC(NC(=O)NCCN1CCCCCC1=O)c1nncn1C (configuration not stated)
cytotoxicity at 10 µM: -7%

CCn1c(N)nc2cc(C(=O)N(C)Cc3cc(C(C)(C)C)n[nH]3)cnc21
cytotoxicity at 10 µM: 4.53%

O=S(=O)(N(Cc1ccccn1)C1CC1)N1CCCC1c1ccco1 (configuration not stated)
cytotoxicity at 10 µM: -3.73%

CN(CC(=O)N1CCc2[nH]c3ccc(F)cc3c2C1)CC1OCCO1
cytotoxicity at 10 µM: 6.19%

O=C1CC(c2ccccc2)C2(CCN(C(=O)c3cnccn3)CC2)N1 (configuration not stated)
cytotoxicity at 10 µM: -75.1%

O=C(N[C@@H]1CN(Cc2ccc3cc[nH]c3c2)C[C@H]1O)c1cnccn1
cytotoxicity at 10 µM: -8.22%

CC(NC(=O)c1cccs1)C(=O)NCc1cccnc1N1CCCCC1 (configuration not stated)
cytotoxicity at 10 µM: -8.57%

COc1cccc(CNCCc2cc(F)cc3c2OCOC3)c1
cytotoxicity at 10 µM: -23.1%

CN1CCCC1CNC(=O)CCCOc1ccc(Cl)cc1 (configuration not stated)
cytotoxicity at 10 µM: -9.33%

C=Cn1ncc(CN2C[C@@H]3CCCN3C[C@@H]2CCSC)c1C
cytotoxicity at 10 µM: 0.026%

CC1CCCN(C(=O)CCNS(=O)(=O)c2cccnc2)C1 (configuration not stated)
cytotoxicity at 10 µM: -11%

CC(C(=O)NC1CC1)S(=O)(=O)c1cc2c(cc1Cl)OCCO2 (configuration not stated)
cytotoxicity at 10 µM: -13.9%

Cc1noc(C2(C)CCCN(C(=O)c3cnn(C)c3)C2)n1 (configuration not stated)
cytotoxicity at 10 µM: -17.3%

CN1CCN(C2CCN(Cc3cn4ccccc4n3)CC2)C1=O
cytotoxicity at 10 µM: 19.1%

O=C(Nc1ccc(Br)cc1F)c1cc(CN2CCOCC2)on1
cytotoxicity at 10 µM: 6.39%

CN(C)C(=O)N1CCn2cc(CNC(=O)CC3CC3)nc2C1
cytotoxicity at 10 µM: -80.2%

COc1ccc(COCC(=O)NC2CCc3nc(C)cn3C2)cc1 (configuration not stated)
cytotoxicity at 10 µM: 1.6%

Cc1noc([C@]23COC[C@H]2CN(S(=O)(=O)C2CC2)C3)n1
cytotoxicity at 10 µM: 8.1%

CN(CC(=O)N1CCCC1Cn1cccn1)c1cnccn1 (configuration not stated)
cytotoxicity at 10 µM: -5.1%

O=C(C1CC1)N1C[C@@H](F)[C@@H](OCc2nc3ccccc3[nH]2)C1
cytotoxicity at 10 µM: -0.0342%

CC(C)(C)NC(=O)Cn1cc(C(N)=O)c(-c2ccccc2)n1
cytotoxicity at 10 µM: -12.8%

CCS(=O)(=O)NC1CCCN(c2ccc(F)cc2C)C1=O (configuration not stated)
cytotoxicity at 10 µM: 3.93%

CNc1oc(-c2ccc(OC)c(S(=O)(=O)N3CCCCC3)c2)nc1C#N
cytotoxicity at 10 µM: 10.4%

CN(c1cccnc1N1CCCC1)S(=O)(=O)c1cccs1
cytotoxicity at 10 µM: 20.4%

CC(C)CC(N)C1=NC(=C2N=CN=N2)NO1 (configuration not stated)
cytotoxicity at 10 µM: 10.6%

O=C(COc1ccccc1)N(Cc1ccncc1)C1CC1
cytotoxicity at 10 µM: -46.1%

CCc1nc(C2CCCN2C(=O)c2ccc3c(c2)[nH]c(=O)n3C)no1 (configuration not stated)
cytotoxicity at 10 µM: 1.04%

COc1ccc(CCN2C(=O)O[C@@H]3CN(C4CCSCC4)C[C@@H]32)cc1
cytotoxicity at 10 µM: 1.6%

CC[C@H](C)[C@@H](CO)NC(C)Cc1ccc(F)cc1 (some centres not stated)
cytotoxicity at 10 µM: -6.27%

CC1CN(S(=O)(=O)c2cc(S(C)(=O)=O)ccc2Br)c2cccnc2O1 (configuration not stated)
cytotoxicity at 10 µM: -0.346%

CN1CCc2nc(C3CCCN(S(=O)(=O)N4CCCC4)C3)ncc2C1 (configuration not stated)
cytotoxicity at 10 µM: 2.4%

COc1ccc2cc(C(=O)N3CC[C@H](CO)[C@H](O)C3)n(C)c2c1
cytotoxicity at 10 µM: -7.03%

O=C(Cc1ccccc1Cl)NCCN1CCC(c2cccs2)CC1
cytotoxicity at 10 µM: 6.93%

CCCS(=O)(=O)N1CCC(c2ccc(OC)cc2)CC1
cytotoxicity at 10 µM: 2.02%

COC(=O)[C@H]1C[C@@H](O)CCN1S(=O)(=O)c1cc(Cl)ccc1OC
cytotoxicity at 10 µM: 5.1%

COc1ccccc1OCc1cc(C(=O)N2CCN(C(C)=O)CC2)n[nH]1
cytotoxicity at 10 µM: -2.59%

COCCC1(C(=O)O)CCN(c2cc(C)c3ccccc3n2)CC1
cytotoxicity at 10 µM: -41.6%

O=C(O)c1nnn(-c2cccc(C(F)(F)F)c2)c1C1CC1
cytotoxicity at 10 µM: -2.02%

COc1ccc(OC)c(CCC(=O)Nc2cc(C)n[nH]2)c1
cytotoxicity at 10 µM: 7.3%

CCOc1cc(C=Cc2ncc(C(=O)NC)s2)ccc1OC
cytotoxicity at 10 µM: -0.58%

Cc1nc(C)n(C2CCCN(C(=O)c3csc(C(C)C)n3)C2)n1 (configuration not stated)
cytotoxicity at 10 µM: -1.72%

O=C(O)COCC(=O)NC1CC2(CCCCC2)Oc2ccccc21 (configuration not stated)
cytotoxicity at 10 µM: -28.5%

COc1ccc(N2CCN(C(=O)c3nc(Cl)sc3C(C)C)CC2)cc1
cytotoxicity at 10 µM: 3.17%

COc1ccc(CN(C(=O)C(C)C)c2cnn(C)c2)c(OC)c1
cytotoxicity at 10 µM: 3.2%

Cc1nc(C)c(C(=O)N2CCCc3c(F)cccc32)o1
cytotoxicity at 10 µM: -6.75%

CCN(CC)C(=O)c1nnsc1-c1ccc(Cl)cc1
cytotoxicity at 10 µM: 2.74%

O=C(c1ccco1)N1CC[C@@H]2O[C@H](COCCN3CCCC3)CC[C@@H]21
cytotoxicity at 10 µM: -100%

O=C(N[C@H]1CN(c2nc(CO)cs2)C[C@@H]1C1CC1)C1CCCCC1
cytotoxicity at 10 µM: -0.464%

CCC(C)(NCC(=O)Nc1ccccc1)c1nc(C)cs1 (configuration not stated)
cytotoxicity at 10 µM: -8.66%

CC(C)Cc1nc(OCC#N)c(C#N)c2c1CCC2
cytotoxicity at 10 µM: -1.63%

CCc1n[nH]c(C2CN(C(=O)c3ncoc3CC)CCO2)n1 (configuration not stated)
cytotoxicity at 10 µM: 0.567%

COCC(C)NC(=O)CCCn1cnc2ccccc2c1=O (configuration not stated)
cytotoxicity at 10 µM: 8.43%

CCn1cc(Cl)c(C(=O)NCCCN(C)C)n1
cytotoxicity at 10 µM: 9.46%

CC1CN(CCc2ccccn2)CCN1c1ccc2nncn2n1 (configuration not stated)
cytotoxicity at 10 µM: -3.43%

CCNc1cc2c(nn1)CCN(C(=O)Cc1ccc(C)s1)C2
cytotoxicity at 10 µM: -0.375%

Cc1cccc(C(C)CNC(=O)N2CCC3(C2)OCCO3)c1 (configuration not stated)
cytotoxicity at 10 µM: 16.1%

Cc1ncc(CN(C)C(=O)Nc2cccc(C(=O)N3CCOCC3)c2)s1
cytotoxicity at 10 µM: 11.6%

CCOCC(=O)N1CCC2(CC1)COCCN2CCN(C)C
cytotoxicity at 10 µM: -0.464%

CCCC1CN(CCOc2ccccc2)C(=O)c2cccnc2O1 (configuration not stated)
cytotoxicity at 10 µM: -6.77%

CN(Cc1cccnc1)[C@@H]1CN(C(=O)c2ccoc2)[C@@H]2CCCO[C@H]12
cytotoxicity at 10 µM: -1.81%

COc1cccc(CN2CCCC(c3nn(C)c4nccnc34)C2)c1 (configuration not stated)
cytotoxicity at 10 µM: -11.2%

Cc1ccc(N2CCCN(C(=O)c3cc(CC(C)C)n[nH]3)CC2)nn1
cytotoxicity at 10 µM: -14.6%

CN(C)c1nccc(N2CCO[C@H]3CN(Cc4ccco4)C[C@H]32)n1
cytotoxicity at 10 µM: -122%

O=S(=O)(CCN1CCOC(Cn2cncn2)C1)c1ccccc1 (configuration not stated)
cytotoxicity at 10 µM: -9.78%

COc1ccc(C(=O)N2CCOCC(CO)C2)cc1N1CCOCC1 (configuration not stated)
cytotoxicity at 10 µM: -14%

O=C(NCCNc1cnccn1)NCC1CCS(=O)(=O)C1 (configuration not stated)
cytotoxicity at 10 µM: -1.68%

CC(C)Oc1ncccc1CNC(=O)N1CCSCC1
cytotoxicity at 10 µM: -11.8%

CCCc1nc(C)c(C(=O)NCCN2CCOCC2)s1
cytotoxicity at 10 µM: -7.75%

Fc1cccnc1N1CCC2(CNCCC2(F)F)C1 (configuration not stated)
cytotoxicity at 10 µM: -7.15%

CNC(=O)Cn1ccc2ccc(NC(=O)C(C)CSC)cc21 (configuration not stated)
cytotoxicity at 10 µM: -1.1%

CCc1ccc2ncn(Cc3ncc[nH]3)c(=O)c2c1
cytotoxicity at 10 µM: 11.1%

Cc1ccccc1CC(=O)N1CCN(C2CCOC2=O)CC1 (configuration not stated)
cytotoxicity at 10 µM: -8.38%

NC(=O)c1cccc(C(=O)N2CCCC(n3ccnc3)C2)c1 (configuration not stated)
cytotoxicity at 10 µM: -14%

CCS(=O)(=O)CCSc1ccc(Cl)cc1
cytotoxicity at 10 µM: -1.13%

CCCNC1(c2ccc(Cl)cc2)CCOCC1
cytotoxicity at 10 µM: -0.0529%

CN(C)Cc1nc(C2(NC(=O)Nc3ccccc3)CCCC2)no1
cytotoxicity at 10 µM: -0.871%

COCCn1/c(=N\C(=O)CN(C)S(C)(=O)=O)sc2cc(C)ccc21
cytotoxicity at 10 µM: -11.7%
